# Results: ChEMBL document CHEMBL1926663, “Identification of new aminoacid amides containing the imidazo[2,1-b]benzothiazol-2-ylphenyl moiety as inhibitors of tumorigenesis by oncogenic Met signaling” (Eur J Med Chem, 2012)
# Activity calls are given as the source filed them. No cut-off for these calls is given here.
# Tests used:
# [1] = Chemical stability in solid state; type: physicochemical
# [2] = Chemical stability in methanol; type: physicochemical
# [3] = Chemical stability in DMSO; type: physicochemical
# [4] = Chemical stability in chloroform; type: physicochemical
# [5] = tested on: MDCK; experiment: Cytotoxicity against HGF-stimulated […] MDCK cells at biologically active concentration; type: cell-based
# [6] = tested on: MDCK; experiment: Cytotoxicity against HGF-stimulated […] MDCK cells at 50 to 100 fold higher biologically active concentration; type: cell-based
# [7] = target: Hepatocyte growth factor receptor (Homo sapiens) (UniProt P08581); settings: 1 uM
# [8] = target: Macrophage-stimulating protein receptor (Homo sapiens) (UniProt Q04912); experiment: Inhibition of TEL-fused RON-mediated mouse BA/F3 cell proliferation at 1 uM after 48 hrs by cell titre blue based spectrophotometry; settings: BaF3
# In short: (§1)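 Ba/F3 cells expressing active kinase forms, or IL3-dependent; 2×10^4 cells/well; 1/2 serial dilutions from 0 to 10 µM (text also gives 0.1–40 µM); 48 h at 37 °C; Cell Titer Blue; absorbance at 490 nm with cell-free blank for background; proliferation as % of untreated cells; triplicate.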
# [9] = tested on: HepG2; experiment: Cytotoxicity against serum-starved human HepG2 cells assessed as reduction of cell survival after 48 hrs by Cell Titer-Glo luminescent assay; type: functional, cell-based
# [10] = target: Epidermal growth factor receptor (Homo sapiens) (UniProt P00533); experiment: Inhibition of ErbB1 phosphorylation in human BT474 cells at 1 to 10 uM pretreated overnight prior to HGF stimulation by Western blot analysis; type: cell-based; settings: BT-474
# In short: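 BT-474 cells starved, pretreated overnight with compound at 1, 3, 10 µM, then HGF 20 ng/ml; total extracts immunoblotted for phospho-ErbBs; ERK as loading control.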
# [11] = tested on: Mus musculus; experiment: Toxicity in human GTL16 cells xenografted nude mouse assessed as reduction of body weight at 10 to 30 mg/kg, ip administered for every 2 days for 21 days; type: organism-based; design: dose 10-30 mg/kg, route intraperitoneal; settings: in vivo
# [12] = tested on: BT-474; experiment: Cytotoxicity against serum-starved human BT474 cells assessed as reduction of cell survival at 10 to 30 uM after 48 hrs by Cell Titer-Glo luminescent assay; type: functional, cell-based
# In short: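 Cells were held in serum-free medium for 24 h, then exposed to compound for 48 h. Viability was read by CellTiter-Glo luminescence, and data come from three independent experiments run in duplicate. BT474 was routinely maintained in RPMI with 4 mM L-glutamine, 10% FBS and penicillin/streptomycin at 37 °C under 5% CO2.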
# [13] = target: Hepatocyte growth factor receptor (Homo sapiens) (UniProt P08581); settings: HepG2, 10 uM
# [14] = tested on: BaF3; experiment: Antiproliferative activity against IL3-stimulated mouse BA/F3 cells at 1 uM after 48 hrs by cell titre blue based spectrophotometry; type: functional; in short: as §1
# [15] = Antitumor activity against human GTL16 cells xenografted in nude mouse assessed as reduction tumor weight at 10 mg/kg, ip administered for every 2 days for 21 days (reference value: 865.4 348.9 mg); type: functional, GTL 16; settings: route intraperitoneal
# [16] = Antitumor activity against human GTL16 cells xenografted in nude mouse assessed as reduction tumor weight at 10 to 30 mg/kg, ip administered for every 2 days for 21 days; type: functional, GTL 16; design: scale not given: the % may be the effect or the level left; settings: dose mg/kg 10-30; route intraperitoneal
# [17] = tested on: Hepatocyte; experiment: Cytotoxicity against hepatocytes assessed as reduction in cell viability at 100 uM after 24 hrs by Cell Titer-Glo luminescent assay; type: cell-based
# In short: (§2)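 Primary embryonic cortical neuron and hepatocyte cultures exposed to compound for 24 h; viability read by Cell Titer Glo luminescence; quadruplicate.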
# [18] = Antitumor activity against human GTL16 cells xenografted in nude mouse assessed as reduction tumor weight at 30 mg/kg, ip administered for every 2 days for 21 days (reference value: 865.4 348.9 mg); type: functional, GTL 16; settings: route intraperitoneal
# [19] = tested on: GTL 16; experiment: Cytotoxicity against serum-starved human GTL16 cells assessed as reduction of cell survival after 48 hrs by Cell Titer-Glo luminescent assay; type: functional, cell-based
# [20] = target: Hepatocyte growth factor receptor (Homo sapiens) (UniProt P08581); settings: 10 uM
# [21] = Cytotoxicity against cortical neurons assessed as reduction in cell viability at 100 uM after 24 hrs by Cell Titer-Glo luminescent assay; settings: cortical neurone; in short: as §2
# [22] = tested on: MCF7; experiment: Cytotoxicity against serum-starved human MCF7 cells over-expressing ErbB2 cells assessed as reduction of cell survival at 10 to 30 uM after 48 hrs by Cell Titer-Glo luminescent assay; type: functional, cell-based
# [23] = target: Hepatocyte growth factor receptor (Homo sapiens) (UniProt P08581); settings: BaF3; 1 uM
# [24] = target: Hepatocyte growth factor receptor (Homo sapiens) (UniProt P08581); experiment: Inhibition of Met-mediated scattering in HGF-stimulated […] MDCK cells pre-incubated overnight prior to HGF stimulation for 24 hrs measured after 24 to 48 hrs; type: cell-based
# [25] = tested on: MCF7; experiment: Cytotoxicity against serum-starved human MCF7 cells over-expressing ErbB2 cells at 2 uM after 48 hrs by Cell Titer-Glo luminescent assay; type: functional, cell-based
# [26] = tested on: HepG2; experiment: Cytotoxicity against serum-starved human HepG2 cells at 2 uM after 48 hrs by Cell Titer-Glo luminescent assay; type: functional, cell-based
# [27] = tested on: BT-474; experiment: Cytotoxicity against serum-starved human BT474 cells at 2 uM after 48 hrs by Cell Titer-Glo luminescent assay; type: functional, cell-based
# [28] = tested on: GTL 16; experiment: Cytotoxicity against serum-starved human GTL16 cells at 2 uM after 48 hrs by Cell Titer-Glo luminescent assay; type: functional, cell-based
# [29] = tested on: MCF7; experiment: Cytotoxicity against serum-starved human MCF7 cells over-expressing ErbB2 cells at 10 uM after 48 hrs by Cell Titer-Glo luminescent assay; type: functional, cell-based
# [30] = tested on: BT-474; experiment: Cytotoxicity against serum-starved human BT474 cells at 10 uM after 48 hrs by Cell Titer-Glo luminescent assay; type: functional, cell-based
# [31] = target: Hepatocyte growth factor receptor (Homo sapiens) (UniProt P08581); experiment: Inhibition of Met-mediated scattering in HGF-stimulated […] MDCK cells at 10 uM pre-incubated overnight prior to HGF stimulation for 24 hrs measured after 24 to 48 hrs; type: cell-based
# In short: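 MDCK cells in DMEM with 2% FBS, 1000 cells/well, settled overnight; compounds 0.1–100 µM overnight at 37 °C, then HGF 20 ng/ml for 24 h; further 24–48 h; PBS wash, 4% PFA fix; scattered cells counted in 30 colonies; IC50 = 50% inhibition of scattering.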
smiles,measurement,setting,value
Cc1cc(C)cc(CC(=O)N[C@H](Cc2ccccc2)C(=O)Nc2ccc(-c3cn4c5c(sc4n3)CN(Cc3ccccc3)CC5)cc2)c1,Stability,[1],Stable
same,Stability,[2],Stable
same,Stability,[3],Stable
same,Stability,[4],Stable
Cc1cc(C)cc(CC(=O)N[C@H](Cc2ccccc2)C(=O)Nc2ccc(-c3cn4c(n3)sc3ccccc34)cc2)c1,Stability,[1],Stable
same,Stability,[2],Stable
same,Activity,[5],Non-toxic
same,Activity,[6],Toxic
same,Stability,[3],Stable
same,Stability,[4],Stable
O=C(Cc1cc(F)cc(F)c1)N[C@@H](CS)C(=O)Nc1ccc(-c2cn3c4c(sc3n2)CN(Cc2ccccc2)CC4)cc1,Stability,[1],Stable
same,Stability,[2],Stable
same,Stability,[3],Stable
same,Stability,[4],Stable
O=C(Cc1cc(C(F)(F)F)cc(C(F)(F)F)c1)N[C@@H](Cc1ccccc1)C(=O)Nc1ccc(-c2cn3c(n2)sc2ccccc23)cc1,inhibition,[7],21%
same,Stability,[1],Stable
same,inhibition,[8],Active
same,Activity,[9],Dose-dependent effect
same,Stability,[2],Stable
same,inhibition,[10],inactive
same,Activity,[11],Non-toxic
same,Activity,[12],inactive
same,inhibition,[13],30%
same,Activity,[14],Active
same,Activity,[15],268.8 mg
same,Activity,[5],Non-toxic
same,Activity,[16],70%
same,Activity,[17],28%
same,Activity,[6],Toxic
same,Activity,[18],234.8 mg
same,Activity,[19],Dose-dependent effect
same,inhibition,[20],53%
same,Stability,[3],Stable
same,Stability,[4],Stable
same,Activity,[21],12%
same,Activity,[22],inactive
same,inhibition,[23],Active
Cc1cc(C)cc(CC(=O)NCC(=O)Nc2ccc(-c3cn4c(n3)sc3ccccc34)cc2)c1,Stability,[1],Stable
same,inhibition,[24],inactive
same,Stability,[2],Stable
same,Stability,[3],Stable
same,Stability,[4],Stable
Cc1ccc(C[C@H](NC(=O)Cc2cc(C)cc(C)c2)C(=O)Nc2ccc(-c3cn4c(n3)sc3ccccc34)cc2)cc1,Stability,[1],Stable
same,Stability,[2],Stable
same,Stability,[3],Stable
same,Stability,[4],Stable
Cc1cc(C)cc(CC(=O)N[C@@H](Cc2ccccc2)C(=O)Nc2ccc(-c3cn4c5c(sc4n3)CCCC5)cc2)c1,Stability,[1],Stable
same,Stability,[2],Stable
same,Stability,[3],Stable
same,Stability,[4],Stable
Cc1ccc(C[C@H](NC(=O)Cc2cc(C(F)(F)F)cc(C(F)(F)F)c2)C(=O)Nc2ccc(-c3cn4c(n3)sc3ccccc34)cc2)cc1,Stability,[1],Stable
same,Stability,[2],Stable
same,Stability,[3],Stable
same,Stability,[4],Stable
O=C(Cc1cc(C(F)(F)F)cc(C(F)(F)F)c1)N[C@H](Cc1ccccc1)C(=O)Nc1ccc(-c2cn3c(n2)sc2ccccc23)cc1,Stability,[1],Stable
same,Activity,[9],Dose-dependent effect
same,Stability,[2],Stable
same,Activity,[12],inactive
same,Activity,[5],Non-toxic
same,Activity,[6],Toxic
same,Activity,[19],Dose-dependent effect
same,Stability,[3],Stable
same,Stability,[4],Stable
same,Activity,[22],inactive
O=C(Cc1cc(F)cc(F)c1)N[C@@H](Cc1ccccc1)C(=O)Nc1ccc(-c2cn3c(n2)sc2ccccc23)cc1,Stability,[1],Stable
same,Activity,[9],Dose-dependent effect
same,Stability,[2],Stable
same,Activity,[12],inactive
same,Activity,[5],Non-toxic
same,Activity,[6],Toxic
same,Activity,[19],Dose-dependent effect
same,Stability,[3],Stable
same,Stability,[4],Stable
same,Activity,[22],inactive
Cc1[nH]c(/C=C2\C(=O)Nc3ccc(S(=O)(=O)N(C)c4cccc(Cl)c4)cc32)c(C)c1C(=O)N1CCN(C)CC1,Activity,[25],inactive
same,Activity,[26],Active
same,Activity,[27],inactive
same,Activity,[28],Active
O=C(Cc1cc(F)cc(F)c1)NCCC(=O)Nc1ccc(-c2cn3c4c(sc3n2)CCN(Cc2ccccc2)C4)cc1,Stability,[1],Stable
same,Stability,[2],Stable
same,Stability,[3],Stable
same,Stability,[4],Stable
C[C@H](NC(=O)Cc1cc(F)cc(F)c1)C(=O)Nc1ccc(-c2cn3c4c(sc3n2)CCN(Cc2ccccc2)C4)cc1,Stability,[1],Stable
same,Stability,[2],Stable
same,Stability,[3],Stable
same,Stability,[4],Stable
COc1cc2ncnc(Nc3ccc(F)c(Cl)c3)c2cc1OCCCN1CCOCC1,Activity,[29],Active
same,Activity,[30],Active
Cc1cc(C)cc(CC(=O)N[C@@H](Cc2ccccc2)C(=O)Nc2ccc(-c3cn4c(n3)sc3ccccc34)cc2)c1,Stability,[1],Stable
same,Activity,[9],Dose-dependent effect
same,Stability,[2],Stable
same,Activity,[12],inactive
same,Activity,[5],Non-toxic
same,Activity,[6],Toxic
same,Activity,[19],Dose-dependent effect
same,Stability,[3],Stable
same,Stability,[4],Stable
same,Activity,[22],inactive
Cc1ccc(CC(=O)N[C@@H](Cc2ccccc2)C(=O)Nc2ccc(-c3cn4c(n3)sc3ccccc34)cc2)cc1,Stability,[1],Stable
same,Stability,[2],Stable
same,inhibition,[31],30%
same,Activity,[5],Non-toxic
same,Activity,[6],Toxic
same,Stability,[3],Stable
same,Stability,[4],Stable
O=C(Cc1cc(F)cc(F)c1)NCCC(=O)Nc1ccc(-c2cn3c4c(sc3n2)CN(Cc2ccccc2)CC4)cc1,Stability,[1],Stable
same,Stability,[2],Stable
same,Stability,[3],Stable
same,Stability,[4],Stable
Cc1cc(C)cc(CC(=O)N[C@@H](Cc2ccccc2)C(=O)Nc2ccc(-c3cn4c5c(sc4n3)CN(Cc3ccccc3)CC5)cc2)c1,Stability,[1],Stable
same,Stability,[2],Stable
same,Stability,[3],Stable
same,Stability,[4],Stable
C[C@@H](NC(=O)Cc1cc(F)cc(F)c1)C(=O)Nc1ccc(-c2cn3c4c(sc3n2)CCN(Cc2ccccc2)C4)cc1,Stability,[1],Stable
same,Stability,[2],Stable
same,Stability,[3],Stable
same,Stability,[4],Stable
O=C(Cc1cc(C(F)(F)F)cc(C(F)(F)F)c1)N[C@@H](Cc1ccccc1)C(=O)Nc1ccc(-c2cn3c(n2)sc2cc(Br)ccc23)cc1,Stability,[1],Stable
same,Stability,[2],Stable
same,Activity,[5],Non-toxic
same,Activity,[6],Toxic
same,Stability,[3],Stable
same,Stability,[4],Stable
Cc1cc(C)cc(CC(=O)N[C@@H](Cc2ccc(O)cc2)C(=O)Nc2ccc(-c3cn4c(n3)sc3ccccc34)cc2)c1,Stability,[1],Stable
same,Stability,[2],Stable
same,Stability,[3],Stable
same,Stability,[4],Stable
